Data on 31 compounds can be found in ChEMBL document CHEMBL1137389, “Synthesis and biological properties of novel, uracil-containing histone deacetylase inhibitors” (J Med Chem, 2006).

The source made the active and inactive calls. The rule behind the calls is not given here.

Experiment [1] addresses T1, Histone deacetylase HD2 (Zea mays, UniProt Q94F81).
T1 sequence (Q94F81 whole entry): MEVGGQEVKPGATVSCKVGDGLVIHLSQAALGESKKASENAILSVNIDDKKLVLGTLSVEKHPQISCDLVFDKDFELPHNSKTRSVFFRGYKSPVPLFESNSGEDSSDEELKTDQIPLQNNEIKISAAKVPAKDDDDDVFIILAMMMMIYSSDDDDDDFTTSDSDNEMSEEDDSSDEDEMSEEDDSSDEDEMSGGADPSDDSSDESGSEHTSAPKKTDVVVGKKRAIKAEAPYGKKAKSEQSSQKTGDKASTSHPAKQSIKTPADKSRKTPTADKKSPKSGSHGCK
Nature of the experiment: Inhibition of maize HD2.

Experiment [2] deals with Histone deacetylase HD1B (Zea mays, UniProt Q9ZTP8). Nature of the experiment: Inhibition of maize HD1B.
The test system of experiment [3] is U-937. Nature of the experiment: Cell cycle arrest in U937 cells by accumulation at G1 phase at 1 uM after 24 hrs. The format is functional, cell-based. To be noted: Homo sapiens. The essentials: (§1)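 U937 cells (RPMI, 10% FCS, kept at 200 000 cells/mL) treated 24 h at 1 or 5 µM (DMSO stocks); 2.5 × 10^5 cells resuspended in hypotonic buffer (0.1% Triton X-100, 0.1% sodium citrate, 50 µg/mL PI, RNAse A), 30 min dark; DNA content by flow cytometry; experiments performed three times.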

For experiment [4], the system named is U-937. As to the kind of experiment: Induction of apoptosis in U937 cells at 5 uM by AnnexinV/PI double staining. The class given is functional. In a few lines: (§2)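 U937 cells exposed 48 h at 1 or 5 µM; apoptosis read by Annexin V/propidium iodide double staining and FACS.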
Experiment [5] concerns the target Histone deacetylase 1 (Mus musculus, UniProt O09106). As to the kind of experiment: Inhibition of mouse HDAC1.
For experiment [6], the system named is U-937. Nature of the experiment: Induction of granulocytic differentiation of U937 cells measured as CD11c expression level after 48 hrs at 5 uM. The format is functional, Homo sapiens. The essentials: (§3)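 Granulocytic differentiation: U937 cells treated 48 h at 1 or 5 µM, stained with PE-conjugated anti-CD11c (PE mouse IgG1 control) 30 min at 4 °C in dark, resuspended in PBS with PI 0.25 µg/mL; FACS, PI-positive cells excluded; percent CD11c-positive PI-negative cells reported.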

For experiment [7], the system named is U-937. As to the kind of experiment: Induction of H3 histone acetylation in U937 cells by Western blot analysis at 5 uM. The format is functional, cell-based. The conditions noted are these: Homo sapiens. Background: In western blotting, separated proteins are transferred to a membrane and probed.
In experiment [8] the test system is U-937. As to the kind of experiment: Cell cycle arrest in U937 cells by accumulation at G1 phase at 5 uM after 24 hrs. The class given is functional, cell-based. The conditions noted are these: Homo sapiens. In a few lines: as §1
Experiment [9] relates to U-937. Nature of the experiment: Antiproliferative activity against U937 cells at 5 uM. The format is functional, cell-based. To be noted: Homo sapiens. The essentials: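 U937 cells seeded at 200 000 cells/mL in RPMI/10% FCS with vehicle or inhibitor at 5 µM; living cells counted every 24 h by Trypan Blue exclusion; data plotted after three days; triplicate.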
The test system of experiment [10] is U-937. Nature of the experiment: Induction of granulocytic differentiation of U937 cells measured as CD11c expression level after 48 hrs at 1 uM. The class given is functional, Homo sapiens. The essentials: as §3
The test system of experiment [11] is U-937. As to the kind of experiment: Cell cycle arrest in U937 cells by accumulation at S/G2/M phase at 5 uM after 24 hrs. The conditions noted are these: Homo sapiens.
For experiment [12], the system named is Zea mays. As to the kind of experiment: Selectivity for HD1A class II HDAC over HD1B class I HDAC.
Experiment [13] has as its system U-937. As to the kind of experiment: Induction of apoptosis in U937 cells at 1 uM by AnnexinV/PI double satining. The format is functional, Homo sapiens. In a few lines:
as §2

The target of experiment [14] is Histone deacetylase 1 (Homo sapiens) (UniProt Q13547). As to the kind of experiment: Inhibition of HDAC1 in U937 cell at 5 uM. To be noted: U-937. In a few lines: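 HDAC1 immunoprecipitated overnight at 4 °C from U937 lysates (1000 µg extract, anti-HDAC1; IgG negative control); 10 µL IP incubated overnight at 37 °C with 120 000 CPM [3H]acetyl-histone H4 peptide on streptavidin beads in HDAC buffer ± inhibitor (5 µM); released radioactivity by scintillation counting; quadruplicate.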

The target in experiment [15] is Histone deacetylase 4 (Homo sapiens) (UniProt P56524). Nature of the experiment: Inhibition of HDAC4 in ZR75.1 cell at 5 uM. The conditions noted are these: ZR-75-1. In a few lines:
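HDAC4 immunoprecipitated overnight at 4 °C from ZR-75.1 breast cancer lysates (1000 µg extract, anti-HDAC4; IgG negative control); 10 µL IP incubated overnight at 37 °C with 120 000 CPM [3H]acetyl-histone H4 peptide on streptavidin beads in HDAC buffer ± inhibitor (5 µM); scintillation counting; quadruplicate.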

Experiment [16] deals with T2, Histone deacetylase HD2 (Zea mays) (UniProt Q94F81).
T2 sequence (whole entry): T1 sequence (Q94F81 whole entry)
As to the kind of experiment: Inhibition of maize HD2 at 20.9 uM.

In experiment [17] the test system is Zea mays. As to the kind of experiment: Inhibition of maize HD1A at 20.9 uM.
For experiment [18], the target named is Histone deacetylase HD1B (Zea mays) (UniProt Q9ZTP8). As to the kind of experiment: Inhibition of maize HD1B at 20.9 uM.
For experiment [19], the system named is U-937. Nature of the experiment: Induction of alpha-tubulin acetylation in U937 cells by Western blot analysis. The class given is functional, cell-based. To be noted: Homo sapiens. In a few lines: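 Western blot of U937 total protein extracts (25 µg) on 10% polyacrylamide gel, probed for acetylated alpha-tubulin (1:500); total ERKs used as loading control.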

Sequence of Histone deacetylase HD1B (Q9ZTP8 whole entry): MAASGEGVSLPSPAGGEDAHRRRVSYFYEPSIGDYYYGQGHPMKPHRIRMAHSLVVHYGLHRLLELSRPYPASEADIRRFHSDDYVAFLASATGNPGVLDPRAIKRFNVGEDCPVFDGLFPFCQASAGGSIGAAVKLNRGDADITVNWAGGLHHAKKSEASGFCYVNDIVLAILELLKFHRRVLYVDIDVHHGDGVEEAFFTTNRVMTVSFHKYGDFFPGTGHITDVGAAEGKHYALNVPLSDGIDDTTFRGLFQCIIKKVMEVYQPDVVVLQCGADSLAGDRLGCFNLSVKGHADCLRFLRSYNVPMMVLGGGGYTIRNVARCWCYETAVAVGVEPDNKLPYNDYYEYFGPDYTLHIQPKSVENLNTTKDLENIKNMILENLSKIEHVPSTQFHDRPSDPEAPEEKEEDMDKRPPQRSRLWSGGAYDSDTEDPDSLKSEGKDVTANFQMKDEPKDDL
Sequence of Histone deacetylase 1 (O09106 whole entry): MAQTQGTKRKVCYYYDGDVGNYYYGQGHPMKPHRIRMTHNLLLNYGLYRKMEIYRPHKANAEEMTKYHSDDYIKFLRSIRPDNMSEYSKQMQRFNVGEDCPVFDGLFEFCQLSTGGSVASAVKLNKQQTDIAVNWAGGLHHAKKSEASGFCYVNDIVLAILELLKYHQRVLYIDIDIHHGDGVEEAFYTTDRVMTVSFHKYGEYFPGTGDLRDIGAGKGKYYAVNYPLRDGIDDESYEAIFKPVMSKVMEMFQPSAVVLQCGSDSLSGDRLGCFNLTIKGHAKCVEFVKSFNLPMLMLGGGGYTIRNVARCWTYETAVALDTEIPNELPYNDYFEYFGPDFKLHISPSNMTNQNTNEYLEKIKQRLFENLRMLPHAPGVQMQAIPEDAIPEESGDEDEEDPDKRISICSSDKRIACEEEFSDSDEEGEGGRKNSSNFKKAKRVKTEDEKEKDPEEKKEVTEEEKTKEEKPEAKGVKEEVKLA
Sequence of Histone deacetylase 1 (Homo sapiens) (Q13547 whole entry): as the sequence (O09106 whole entry) above, with K8R, E399D, D424E counted along it
Sequence of Histone deacetylase 4 (Homo sapiens) (P56524 whole entry): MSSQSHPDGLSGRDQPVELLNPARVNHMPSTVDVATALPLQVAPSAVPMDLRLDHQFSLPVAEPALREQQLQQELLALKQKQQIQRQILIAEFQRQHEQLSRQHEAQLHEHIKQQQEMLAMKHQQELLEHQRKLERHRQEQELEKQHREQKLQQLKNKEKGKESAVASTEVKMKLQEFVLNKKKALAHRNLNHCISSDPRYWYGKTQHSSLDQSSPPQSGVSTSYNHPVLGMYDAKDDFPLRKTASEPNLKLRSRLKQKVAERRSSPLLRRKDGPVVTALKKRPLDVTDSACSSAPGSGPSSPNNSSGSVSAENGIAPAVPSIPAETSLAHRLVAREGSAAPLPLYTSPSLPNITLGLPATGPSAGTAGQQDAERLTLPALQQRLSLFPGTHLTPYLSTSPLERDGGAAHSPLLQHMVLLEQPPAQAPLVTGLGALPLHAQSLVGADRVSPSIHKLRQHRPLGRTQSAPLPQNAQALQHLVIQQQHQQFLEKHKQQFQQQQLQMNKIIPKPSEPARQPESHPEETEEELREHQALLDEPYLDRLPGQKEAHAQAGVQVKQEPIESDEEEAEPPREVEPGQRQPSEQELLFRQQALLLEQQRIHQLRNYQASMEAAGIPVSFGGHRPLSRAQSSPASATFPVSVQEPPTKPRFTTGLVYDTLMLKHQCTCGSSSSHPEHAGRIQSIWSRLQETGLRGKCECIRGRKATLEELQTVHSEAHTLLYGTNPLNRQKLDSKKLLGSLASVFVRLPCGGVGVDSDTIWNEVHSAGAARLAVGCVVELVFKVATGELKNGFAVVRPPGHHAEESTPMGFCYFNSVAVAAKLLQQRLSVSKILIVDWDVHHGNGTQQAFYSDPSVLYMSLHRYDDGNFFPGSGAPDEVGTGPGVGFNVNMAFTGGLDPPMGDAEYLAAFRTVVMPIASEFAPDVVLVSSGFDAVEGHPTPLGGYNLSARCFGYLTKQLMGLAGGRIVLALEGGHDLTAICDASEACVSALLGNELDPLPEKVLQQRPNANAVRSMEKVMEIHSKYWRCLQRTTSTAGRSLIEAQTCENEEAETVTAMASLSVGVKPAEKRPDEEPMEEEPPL
Sequence of Histone deacetylase HD1B (Zea mays) (Q9ZTP8 as listed by the source): as the sequence (Q9ZTP8 whole entry) above

In the case of `COC(c1ccccc1)c1cc(O)nc(SCCCCCC(=O)NO)n1` (stereo not drawn), the figures for the IC50 in experiment [1] and in [2] were 82 nM and 79 nM, respectively.
Consider `CC(/C=C/C(=O)NO)=C\[C@@H](C)C(=O)c1ccc(N(C)C)cc1` [TRICHOSTATIN], for which the IC50 in [2] stood at 0.4 nM.
In the case of `O=C(/C=C/c1cccc(CSc2nc(O)cc(-c3ccccc3)n2)c1)NO`, the result in [3], in experiment [7], in experiment [8] and in experiment [9] was Active. Moreover, in experiment [4] (Homo sapiens), the result was inactive. The IC50 stood at 57 nM in [5], 17 nM in experiment [1] and 64 nM in [2]. The Activity in experiment [6] was determined as 33%.
For the compound `O=C(/C=C/c1ccccc1CSc1nc(O)cc(Cc2ccccc2)n1)NO`, the IC50 is 760 nM in [1] and 1060 nM in experiment [2].
As to `O=C(CCCCCCSc1nc(CCc2ccccc2)cc(=O)[nH]1)NO`, the values for the IC50 in experiment [1] and in experiment [2] were 83 nM and 62 nM, respectively.
With `O=C(CCCCCCC(=O)Nc1ccccc1)NO` [VORINOSTAT], the Activity was 98% in experiment [4], 48% in experiment [10] and 32% in [6]. In experiment [11], the outcome was Active.
For `O=C(CCCCCCSc1nc(O)cc(-c2ccccc2)n1)NO`, the Selectivity ratio in experiment [12] was > 3.
Take `O=C(CCCSc1nc(O)cc(-c2ccccc2)n1)NO`: the IC50 in experiment [1] worked out at 27 nM; in [2] it was 31 nM.
As to `O=C(CCCCCSc1nc(O)cc(C(c2ccccc2)c2ccccc2)n1)NO`, the outcome in experiment [4] (Homo sapiens) was inactive.
For `O=C(CCCCSc1nc(CCc2ccccc2)cc(=O)[nH]1)NO`, the IC50 in experiment [1] came out at 40 nM; in [2] it was 46 nM.
The corresponding values for `O=C(/C=C/c1ccccc1CSc1nc(O)cc(-c2ccccc2)n1)NO` are 367 nM and 780 nM.
On to `O=C(CCCSc1nc(O)cc(CCc2ccccc2)n1)NO`, for which the figures for the IC50 in experiment [1] and in experiment [2] were 205 nM and 170 nM, respectively.
Turning to `O=C(CCCCCCCSc1nc(CCc2ccccc2)cc(=O)[nH]1)NO`, the IC50 was 90 nM in [1] and 62 nM in experiment [2].
Regarding `CC(c1ccccc1)c1cc(=O)[nH]c(SCCCCCC(=O)NO)n1` (stereo not drawn), the values for the IC50 in experiment [5], in [1] and in experiment [2] were 121 nM, 9 nM and 92 nM, respectively.
For `O=C(CCSc1nc(O)cc(CCc2ccccc2)n1)NO`, the IC50 in [1] came out at 37 nM; in experiment [2], 60 nM.
The corresponding values for `O=C(CCCCCCCSc1nc(-c2ccccc2)cc(=O)[nH]1)NO` are 42 nM and 89 nM.
The corresponding values for `O=C(CCSc1nc(-c2ccccc2)cc(=O)[nH]1)NO` are 822 nM and 890 nM.
On to `O=C(CCCCCSc1nc(Cc2ccccc2)cc(=O)[nH]1)NO`, for which the outcome in experiment [4] (Homo sapiens) was inactive. The IC50 in [5] amounted to 103 nM; in experiment [2] it was 18 nM. The Activity in experiment [6] is 30%.
For the compound `O=C(CCCCSc1nc(O)cc(CCc2ccccc2)n1)NO`, in experiment [12], the Selectivity ratio was > 3.
As to `O=C(/C=C/c1ccc(CSc2nc(O)cc(-c3ccccc3)n2)cc1)NO`, the Activity in experiment [13] worked out at 8.8%; in experiment [10], 42.5%; in [6] it was 46%. In addition, the result in experiment [4] (Homo sapiens) was inactive. Further, the IC50 in experiment [5] came to 34 nM; in experiment [1] it was 23 nM; in experiment [2] it was 112 nM. The figures for the inhibition in [14] and in experiment [15] were 94% and 14%, respectively. Besides, the outcome in experiment [7], in experiment [8] and in experiment [9] was Active.
On to `O=C(CCCCCCSc1nc(-c2ccccc2)cc(=O)[nH]1)NO`, for which the IC50 in experiment [1] is 38 nM; in experiment [2], 48 nM.
The compound `O=C(CCCCCSc1nc(-c2ccccc2)cc(=O)[nH]1)NO` showed an IC50 in experiment [2] of 19 nM. In addition, the Selectivity ratio in [12] is > 3.
For `O=C(/C=C/Sc1nc(O)cc(-c2ccccc2)n1)NO`, the inhibition in experiment [16], in [17] and in experiment [18] was 0% throughout.
In the case of `O=C(CCCCCSc1nc(C2(c3ccccc3)CC2)cc(=O)[nH]1)NO`, the IC50 in [1] is 62 nM; in experiment [2], 47 nM.
As for `O=C(CCCCCSc1nc(C(c2ccccc2)c2ccccc2)cc(=O)[nH]1)NO`, the IC50 in experiment [1] turned out to be 52 nM; in experiment [2] it was 58 nM.
As to `O=C(/C=C/c1ccc(CSc2nc(O)cc(Cc3ccccc3)n2)cc1)NO`, in experiment [4] (Homo sapiens), the result was inactive. Moreover, the values for the IC50 in experiment [5], in experiment [1] and in experiment [2] were 110 nM, 80 nM and 73 nM, respectively. Besides, the Activity in experiment [10] worked out at 30%; in experiment [6], 33%.
With `O=C(/C=C/Sc1nc(O)cc(CCc2ccccc2)n1)NO`, the IC50 in experiment [1] was determined as 41000 nM; in experiment [2] it was 96000 nM.
As for `O=C(CCCCSc1nc(-c2ccccc2)cc(=O)[nH]1)NO`, the result in experiment [4] (Homo sapiens) was inactive. Moreover, the results for the IC50 in experiment [5], in experiment [1] and in [2] were 40 nM, 8 nM and 10 nM, respectively. Moreover, the values for the inhibition in experiment [14] and in [15] were 46% and 0%, respectively. Moreover, the outcome in [7] and in experiment [19] was Active.
For the compound `CCC(c1ccccc1)c1cc(=O)[nH]c(SCCCCCC(=O)NO)n1` (stereo not drawn), the IC50 amounted to 32 nM in experiment [1] and 31 nM in [2].
`O=C(CCCCCCCSc1nc(O)cc(-c2ccccc2)n1)NO`: the Selectivity ratio in experiment [12] was > 3.
`O=C(/C=C/c1cccc(CSc2nc(O)cc(Cc3ccccc3)n2)c1)NO` registered an Activity in [13] of 8%. In addition, in experiment [4] (Homo sapiens), the result was inactive. For the same compound, the IC50 was found to be 90 nM in [5], 41 nM in experiment [1] and 42 nM in experiment [2].

By IC50 is commonly meant the midpoint of a concentration-inhibition curve. High values mean a need for much substance, low ones inhibition by little substance. The term inhibition denotes the change of the read-out against control, counted positive when it falls. Read a low inhibition as a response near the control.
